The text below walks through data of ChEMBL document CHEMBL3259755, “Synthesis, antinociceptive activity and pharmacokinetic profiles of nicorandil and its isomers” (Bioorg Med Chem, 2014).

Calls of active or inactive are those of the source.

Series [1] relates to Mus musculus. Kind of series: Antinociceptive activity in Swiss mouse assessed as inhibition of formaldehyde-induced nociceptive response in right hind paw at 50 to 150 mg/kg, po administered 5 mins followed by formaldehyde challenge measured for 15 to 30 mins. The format is functional, organism-based. Summed up: (§1)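 Female Swiss mice received compound p.o. (50, 100 or 150 mg/kg in 0.5% CMC) 5 min before s.c. injection of 0.92% formaldehyde (20 µL) into the right hindpaw. Licking time was recorded at 0–5 min and 15–30 min; n = 9. ANOVA with Newman–Keuls.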

The subject of series [2] is Mus musculus. Kind of series: Antinociceptive activity in Swiss mouse assessed as inhibition of formaldehyde-induced nociceptive response in right hind paw at 50 to 150 mg/kg, po administered 5 mins followed by formaldehyde challenge measured over 5 mins. The format is functional, organism-based. The gist of the method: as §1
Series [3] can be described thus: AUC (0 to infinity) in Swiss mouse at 100 mg/kg, po by LC-MS/MS analysis. Type of series: ADME, organism-based. Further details: time infinity, dose 100 mg/kg, route oral. The conditions noted are these: plasma. Summed up: (§2)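 Female Swiss mice (25–30 g), fasted 12 h, given 100 mg/kg p.o. as a suspension in 0.5% CMC (4 mL/kg). Heparinized blood was centrifuged and plasma stored at −70 °C. Plasma was run by LC–MS/MS on a C18 column with methanol/2 mM ammonium acetate + 0.03% formic acid (33:67). Values are mean ± S.E.M.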

The test system of series [4] is Plasma. The series can be described thus: Drug metabolism in Swiss mouse plasma assessed as nitrite level at 100 mg/kg, po measured after 0.25 to 3 hrs by Griess assay. The format is ADME, organism-based. Further details: dose 100 mg/kg, route oral. Particulars: in vivo. The gist of the method: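 Female Swiss mice fasted 12 h received vehicle (0.5% CMC, 4 ml/kg) or compound at 100 mg/kg p.o. After ketamine/xylazine anesthesia at 15 min, 1 h and 3 h, blood was taken from the abdominal artery to avoid hemolysis. Heparinized plasma, stored at −70 °C, was mixed 1:1 with Griess reagent for 10 min at room temperature. A540 read against blank plasma; n = 7.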
(Griess reagent forms a coloured azo dye with nitrite.)

The nature of series [5]: Cmax in Swiss mouse at 100 mg/kg, po by LC-MS/MS analysis. Also on record: dose 100 mg/kg, route oral. The format is ADME, organism-based. The conditions noted are these: in vivo. Summed up:
as §2

The test system of series [6] is Plasma. Kind of series: Drug metabolism in Swiss mouse plasma assessed as formation of nicotinamide at 100 mg/kg, po after 10 hrs by LC-MS/MS analysis. Type of series: ADME, organism-based. Further details: dose 100 mg/kg, route oral. Particulars: in vivo. Summed up:
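Female Swiss mice fasted 12 h received 100 mg/kg p.o. in 0.5% CMC. Six mice per time point were sampled by decapitation from 5 min to 10 h, plus six untreated controls. Heparinized plasma stored at −70 °C. Nicotinamide measured by LC–MS/MS (C18, methanol/ammonium acetate–formic acid mobile phase).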

For series [7], the system named is Mus musculus. The series can be described thus: Antinociceptive activity in Swiss mouse assessed as inhibition of formaldehyde-induced nociceptive response in right hind paw at 100 to 150 mg/kg, po administered 1 hr followed by formaldehyde challenge measured 15 to 30 mins. The format is functional, organism-based. The gist of the method: (§3)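 Female Swiss mice received vehicle (0.5% CMC, 4 ml/kg) or compound p.o. at 50–150 mg/kg, or at 3–30 mg/kg, 1 h before 20 µL of 0.92% formaldehyde s.c. into the dorsal right hindpaw. Paw-licking time was scored at 0–5 min (first phase) and 15–30 min (second phase). n = 9. Data: mean ± S.E.M., one-way ANOVA with Newman–Keuls.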

Series [8] relates to Mus musculus. The series can be described thus: Antinociceptive activity in Swiss mouse assessed as inhibition of formaldehyde-induced nociceptive response in right hind paw at 3 to 30 mg/kg, po administered 1 hr followed by formaldehyde challenge. The format is functional, organism-based. The gist of the method: as §3
Series [9] concerns Mus musculus. Kind of series: Antinociceptive activity in Swiss mouse assessed as inhibition of formaldehyde-induced nociceptive response in right hind paw at 100 mg/kg, po administered 1 hr followed by formaldehyde challenge measured over 5 mins. Type of series: functional, organism-based. Further details: dose 100 mg/kg. Summed up: as §3
For series [10], the system named is Mus musculus. The series can be described thus: Antinociceptive activity in po dosed Swiss mouse assessed as inhibition of formaldehyde-induced nociceptive response in right hind paw administered 1 hr followed by formaldehyde challenge measured over 5 mins. Type of series: functional, organism-based. The gist of the method: as §3
The test system of series [11] is Mus musculus. The series can be described thus: Antinociceptive activity in Swiss mouse assessed as inhibition of formaldehyde-induced nociceptive response in right hind paw at 100 mg/kg, po administered 1 hr followed by formaldehyde challenge measured for 15 to 30 mins. The format is functional, organism-based. Further details: dose 100 mg/kg. Summed up: as §3

The nature of series [12]: Half life in Swiss mouse at 100 mg/kg, po by LC-MS/MS analysis. Also on record: dose 100 mg/kg, route oral. Type of series: ADME, organism-based. The conditions noted are these: in vivo. Summed up: as §2
The nature of series [13]: AUC (0 to t) in Swiss mouse at 100 mg/kg, po by LC-MS/MS analysis. The format is ADME, organism-based. Further details: dose 100 mg/kg, route oral. The conditions noted are these: plasma. Summed up:
as §2

Series [14] has as its system Mus musculus. The series can be described thus: Toxicity in Swiss mouse assessed as time spent on rotating rod at 150 mg/kg, po administered 1 hr prior to testing (reference value: 120 secs). The format is organism-based. Also on record: dose 150 mg/kg, route oral. The conditions noted are these: in vivo. Summed up: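 Female Swiss mice were trained on a rota-rod (14 rpm) over 3 days, with a 2 min cut-off. After baseline timing, they were dosed p.o. with vehicle (0.5% CMC, 4 ml/kg), compound at 150 mg/kg, or phenobarbital 40 mg/kg as positive control, and retested 1 h later. n = 9.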

A short description of series [15]: Tmax in Swiss mouse at 100 mg/kg, po by LC-MS/MS analysis. Particulars: in vivo. Further details: dose 100 mg/kg, route oral. The format is ADME, organism-based. Summed up: as §2
In series [16] the test system is Mus musculus. Kind of series: Toxicity in Swiss mouse assessed as time spent on rotating rod at 40 mg/kg, po administered 1 hr prior to testing (reference value: 119 +/- 1 secs). The format is organism-based. Further details: dose 40 mg/kg, route oral. Particulars: in vivo.
Series [17] concerns Mus musculus. Kind of series: Antinociceptive activity in Swiss mouse assessed as inhibition of formaldehyde-induced nociceptive response in right hind paw at 150 mg/kg, po administered 1 hr followed by formaldehyde challenge measured 15 to 30 mins. Type of series: functional, organism-based. Further details: dose 150 mg/kg. The gist of the method: as §3
The test system of series [18] is Mus musculus. Kind of series: Antinociceptive activity in Swiss mouse assessed as inhibition of formaldehyde-induced nociceptive response in right hind paw at 150 mg/kg, po administered 1 hr followed by formaldehyde challenge measured over 5 mins. Further details: dose 150 mg/kg. The format is functional, organism-based. Summed up: as §3

For `O=C(NCCO)c1ccccn1`, the inhibition result in series [1] and in series [2] was “inactive” each time.
In general, AUC(0-inf) refers to total exposure, with the tail of the curve extrapolated. Lower therefore signals less exposure. Broadly, the Cmax is the highest concentration seen after dosing. As a reminder, the half-life is the time in which the quantity being followed falls by half. The low end stands for fast loss, the high end for slow loss. A word on the AUC(0-t): it is exposure summed from dosing to a finite time, without extrapolation to infinity. Low values mean low exposure, high ones high exposure. What is called Tmax is the time from dosing to the highest level. In the case of `O=C(NCCO[N+](=O)[O-])c1cccnc1` [NICORANDIL], the AUC(0-inf) in series [3] was determined as 123 µg·h/mL. The Drug metabolism result in series [4] and in series [6] was “metabolite_detected” each time. The compound also yielded a maximum concentration (Cmax) in series [5] of 42600 ng/mL. Besides, the inhibition entry in [7], in series [9] and in [11] was “Active” in each case. For the same compound, the inhibition result in series [8] is “inactive”. Also, the inhibition entry in series [10] was “Dose-dependent effect”. In series [12], this compound showed a half-life of 90 min. In addition, the exposure AUC(0-t) in series [13] was 121 µg·h/mL. Besides, the Time in [14] is reported as 120 s. The time to peak (Tmax) in [15] was found to be 40.2 min.
For `O=C(NCCO[N+](=O)[O-])c1ccncc1`, the total exposure AUC(0-inf) in series [3] came out at 160 µg·h/mL. Further, the Drug metabolism result in series [4] and in series [6] was “metabolite_detected” each time. The Cmax in [5] worked out at 49400 ng/mL. For the same compound, the inhibition result in series [7], in series [9] and in [11] was “Active” in each case. In [12], this compound gave a half-life of 45.6 min. The compound also had an AUC(0-t) in series [13] of 160 µg·h/mL. For the same compound, in [14], the Time is on record as 120 s. The time to peak (Tmax) in series [15] was determined as 52.8 min.
In the case of `CCC1(c2ccccc2)C(=O)NC(=O)NC1=O` [PHENOBARBITAL], the Time in [16] is reported as 26 s.
In series [3], `O=C(NCCO[N+](=O)[O-])c1ccccn1` displayed a total exposure AUC(0-inf) of 10.1 µg·h/mL. For the same compound, the Drug metabolism result in [4] is given as “metabolite_notdetected”; in [6] it was “metabolite_detected”. In [5], this compound yielded a peak concentration (Cmax) of 30800 ng/mL. Further, the inhibition result in series [17], in [9], in series [11] and in series [18] was “Active” in each case. For the same compound, the inhibition entry in series [1] and in [2] was “inactive” in each case. Further, the half-life in [12] was 66 min. In series [13], this compound came in with an AUC(0-t) of 10.1 µg·h/mL. Besides, in [14], the Time is listed as 120 s. For the same compound, the Tmax in series [15] is 6.6 min.
As for `O=C(NCCO)c1cccnc1`, the inhibition entry in [1] and in series [2] was “inactive” in each case.
As for `O=C(NCCO)c1ccncc1`, the inhibition result in series [1] and in series [2] was “inactive” throughout.
